Laboratory results published in ChEMBL document CHEMBL1137302 (J Med Chem, 2006).
Calls of active or inactive are those of the source. The calls are words filed in the database; no cut-off is given here.

Columns and labels:
[1] = Bioavailability in rat at 1 mg/kg, sc; type: ADME, organism-based; details: in vivo
How it was run: (§1)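 Single 1 mg/kg dose given iv, sc or orally to Sprague-Dawley rats, dogs and monkeys; plasma concentrations followed over time (mean ± SEM, n = 3). Cmax, AUC, half-life, clearance and bioavailability calculated from the curves.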

[2] = Agonist activity at ferret D4 receptor in HEK293 cells coexpressing G-alpha-qo5 by FLIPR relative to dopamine; type: functional, Mustela putorius furo
[3] = AUC in rat at 1 mg/kg, sc; type: ADME, organism-based; design: dose 1 mg/kg, route subcutaneous; details: plasma; how it was run: as §1
[4] = Cmax in monkey at 1 mg/kg, po; type: ADME, organism-based, Macaca mulatta; design: dose 1 mg/kg, route oral; details: rhesus monkey, in vivo; how it was run: as §1
[5] = tested on: Rattus norvegicus; assay: Proerectile activity in rat measured as incidence of penile erection at 0.1 umol/kg, sc; type: functional
How it was run: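 Conscious male rats were given a single subcutaneous injection and observed for penile erections over the following 60 min. The read-out was the incidence of erections, expressed as % of animals ± SEM (n = 12–32 animals per group), with significance tested against controls. The value is the maximal incidence at the maximally effective dose.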

[6] = target: T1, D(4) dopamine receptor (Homo sapiens) (UniProt P21917); assay: Activity at human D4.4 receptor in HEK293 cells co-expressing Galphaqo5 by FLIPR; type: functional, cell-based; details: filed as agonist
T1 sequence (whole entry): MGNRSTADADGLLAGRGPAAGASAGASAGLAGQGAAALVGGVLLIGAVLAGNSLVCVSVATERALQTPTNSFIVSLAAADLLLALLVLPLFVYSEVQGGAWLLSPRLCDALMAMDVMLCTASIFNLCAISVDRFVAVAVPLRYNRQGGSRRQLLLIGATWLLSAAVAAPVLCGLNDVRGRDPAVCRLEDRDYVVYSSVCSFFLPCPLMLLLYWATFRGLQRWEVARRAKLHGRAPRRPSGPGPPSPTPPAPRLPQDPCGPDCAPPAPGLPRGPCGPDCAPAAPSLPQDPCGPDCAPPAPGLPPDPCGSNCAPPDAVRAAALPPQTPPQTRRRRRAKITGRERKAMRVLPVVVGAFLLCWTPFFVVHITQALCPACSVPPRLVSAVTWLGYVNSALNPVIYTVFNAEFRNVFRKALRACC

[7] = target: T2, D(2) dopamine receptor (Homo sapiens, UniProt P14416); assay: Agonist activity at human D2 receptor in HEK293 cells coexpressing G-alpha-qo5 by FLIPR relative to dopamine upto 10 uM; type: functional, cell-based
How it was run: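 Ca2+ flux by FLIPR in HEK cells cotransfected with the D2 receptor (human, ferret or rat) plus chimeric G protein Gqo5.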

[8] = target: T3, D(4) dopamine receptor (Rattus norvegicus) (UniProt P30729); assay: Agonist activity at rat D4 receptor in HEK293 cells co-expressing Galphaqo5 by FLIPR relative to dopamine; type: functional, cell-based
T3 sequence (whole entry): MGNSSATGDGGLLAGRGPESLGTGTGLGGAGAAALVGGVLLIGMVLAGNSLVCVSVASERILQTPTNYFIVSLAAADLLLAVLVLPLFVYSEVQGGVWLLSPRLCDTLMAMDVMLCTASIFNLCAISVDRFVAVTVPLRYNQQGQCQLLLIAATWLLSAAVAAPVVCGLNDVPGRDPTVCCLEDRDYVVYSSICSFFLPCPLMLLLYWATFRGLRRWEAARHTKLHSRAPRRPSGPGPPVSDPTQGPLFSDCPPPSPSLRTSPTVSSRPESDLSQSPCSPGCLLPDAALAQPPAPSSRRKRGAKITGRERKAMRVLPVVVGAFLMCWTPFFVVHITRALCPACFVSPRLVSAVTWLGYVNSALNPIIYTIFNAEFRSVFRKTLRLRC

[9] = Bioavailability in dog at 1 mg/kg, po; type: ADME, organism-based, Canis lupus familiaris; details: in vivo; how it was run: as §1
[10] = target: cGMP-specific 3',5'-cyclic phosphodiesterase (Homo sapiens) (UniProt O76074); assay: Activity at PDE5 at 10 uM
How it was run: (§2)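 Broad selectivity panel (over 70 receptors, ion channels and neuronal receptors, PDE1-6 included) run at a single 10 µM concentration.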

[11] = Plasma clearance in iv dosed rat; type: ADME, organism-based; how it was run: as §1
[12] = Effect on canine cardiac Purkinje fiber repolarization measured as prolongation of action potential duration at 3 ug/mL; type: functional, Canis lupus familiaris
How it was run: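 Canine Purkinje fibers impaled with 3 M KCl microelectrodes. Fibers accepted with resting potential below -80 mV and APD 300-500 ms. Paced at BCL 2 s, then 800 and 400 ms. Two ascending concentrations applied, each after 25 min equilibration. APD90 measured at all three rates.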

[13] = target: T4, D(4) dopamine receptor (Rattus norvegicus, UniProt P30729); assay: Agonist activity at rat D4 receptor in HEK293 cells coexpressing G-alpha-qo5 by FLIPR; type: functional, cell-based
T4 sequence (P30729 whole entry): T3 sequence (whole entry)

[14] = Bioavailability in rat at 1 mg/kg, po; type: ADME, organism-based; details: in vivo; how it was run: as §1
[15] = Cmax in rat at 1 mg/kg, sc; type: ADME, organism-based; design: dose 1 mg/kg, route subcutaneous; details: in vivo; how it was run: as §1
[16] = target: cGMP-dependent 3',5'-cyclic phosphodiesterase (Homo sapiens) (UniProt O00408); assay: Activity at PDE2 at 10 uM; how it was run: as §2
[17] = target: T5, D(4) dopamine receptor (Homo sapiens, UniProt P21917); assay: Agonist activity at human D4.4 receptor in HEK293 cells coexpressing G-alpha-qo5 by FLIPR; type: functional, cell-based
T5 sequence (P21917 whole entry): T1 sequence (whole entry)

[18] = species: Mustela putorius furo; assay: Induction of nausea in ferret; type: functional, organism-based
[19] = Agonist activity at ferret D4 receptor in HEK293 cells coexpressing G-alpha-qo5 by FLIPR; type: functional, cell-based, Mustela putorius furo; details: Mustela putorius
How it was run: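 HEK cells cotransfected with ferret D4 receptor and chimeric G protein Gqo5, with receptor activation read as a calcium flux signal on FLIPR. EC50 is the concentration giving half-maximal activation.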

[20] = target: hERG (Homo sapiens, UniProt Q12809); assay: Blockade of current at hERG expressed in HEK293 cells at 1 ug/mL; type: cell-based; details: HEK293 cells that express hERG
How it was run: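 hERG stably expressed in HEK 293 cells (MEM with 10% FBS, G418), whole-cell voltage clamp. Pipette: K aspartate/KCl/EGTA/MgATP, pH 7.3. Bath: NaCl-based HEPES, pH 7.4. Compound dissolved in DMSO and diluted in bath (DMSO ≤0.1%), one concentration per cell. Steps to -25, 0, 25, 50 mV for 3 s, then -50 mV for 4 s, from -80 mV every 15 s.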

[21] = target: Phosphodiesterase 4 (Homo sapiens) (UniProt P27815+Q08499+Q07343+Q08493); assay: Activity at PDE4 at 10 uM; type: protein assay; how it was run: as §2
[22] = target: D(3) dopamine receptor (Homo sapiens) (UniProt P35462); assay: Agonist activity at human D3 receptor in HEK293 cells coexpressing G-alpha-qo5 by FLIPR upto 10 uM; type: functional, cell-based
[23] = AUC in monkey at 1 mg/kg, po; type: ADME, organism-based, Macaca mulatta; design: dose 1 mg/kg, route oral; details: rhesus monkey, plasma; how it was run: as §1
[24] = target: T2, D(2) dopamine receptor; assay: Displacement of [125I]7-OH-PIPAT from human D2L receptor expressed in HEK293 cell membrane; type: cell membranes
[25] = Half life in rat at 1 mg/kg, po; type: ADME, organism-based; design: dose 1 mg/kg, route oral; details: in vivo; how it was run: as §1
[26] = Plasma clearance in iv dosed dog; type: ADME, organism-based, Canis lupus familiaris; how it was run: as §1
[27] = Half life in rat at 1 mg/kg, sc; type: ADME, organism-based; design: dose 1 mg/kg, route subcutaneous; details: in vivo; how it was run: as §1
[28] = Half life in monkey at 1 mg/kg, po; type: ADME, organism-based, Macaca mulatta; design: dose 1 mg/kg, route oral; details: rhesus monkey, in vivo; how it was run: as §1
[29] = target: Phosphodiesterase 3 (Homo sapiens) (UniProt Q14432+Q13370); assay: Activity at PDE3 at 10 uM; type: protein assay; how it was run: as §2

T2 sequence (P14416 whole entry): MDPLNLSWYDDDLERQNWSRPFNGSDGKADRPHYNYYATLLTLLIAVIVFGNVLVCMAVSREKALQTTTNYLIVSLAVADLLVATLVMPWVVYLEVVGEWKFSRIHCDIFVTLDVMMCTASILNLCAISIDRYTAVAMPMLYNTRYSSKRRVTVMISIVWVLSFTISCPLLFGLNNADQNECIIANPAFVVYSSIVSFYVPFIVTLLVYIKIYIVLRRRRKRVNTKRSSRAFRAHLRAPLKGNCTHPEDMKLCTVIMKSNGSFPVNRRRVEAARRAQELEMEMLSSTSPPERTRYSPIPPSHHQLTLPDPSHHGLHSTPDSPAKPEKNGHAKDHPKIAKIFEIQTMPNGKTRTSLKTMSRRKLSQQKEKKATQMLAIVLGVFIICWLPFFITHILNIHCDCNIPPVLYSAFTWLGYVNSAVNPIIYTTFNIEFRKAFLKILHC
Sequence of cGMP-dependent 3',5'-cyclic phosphodiesterase (Homo sapiens) (O00408 whole entry): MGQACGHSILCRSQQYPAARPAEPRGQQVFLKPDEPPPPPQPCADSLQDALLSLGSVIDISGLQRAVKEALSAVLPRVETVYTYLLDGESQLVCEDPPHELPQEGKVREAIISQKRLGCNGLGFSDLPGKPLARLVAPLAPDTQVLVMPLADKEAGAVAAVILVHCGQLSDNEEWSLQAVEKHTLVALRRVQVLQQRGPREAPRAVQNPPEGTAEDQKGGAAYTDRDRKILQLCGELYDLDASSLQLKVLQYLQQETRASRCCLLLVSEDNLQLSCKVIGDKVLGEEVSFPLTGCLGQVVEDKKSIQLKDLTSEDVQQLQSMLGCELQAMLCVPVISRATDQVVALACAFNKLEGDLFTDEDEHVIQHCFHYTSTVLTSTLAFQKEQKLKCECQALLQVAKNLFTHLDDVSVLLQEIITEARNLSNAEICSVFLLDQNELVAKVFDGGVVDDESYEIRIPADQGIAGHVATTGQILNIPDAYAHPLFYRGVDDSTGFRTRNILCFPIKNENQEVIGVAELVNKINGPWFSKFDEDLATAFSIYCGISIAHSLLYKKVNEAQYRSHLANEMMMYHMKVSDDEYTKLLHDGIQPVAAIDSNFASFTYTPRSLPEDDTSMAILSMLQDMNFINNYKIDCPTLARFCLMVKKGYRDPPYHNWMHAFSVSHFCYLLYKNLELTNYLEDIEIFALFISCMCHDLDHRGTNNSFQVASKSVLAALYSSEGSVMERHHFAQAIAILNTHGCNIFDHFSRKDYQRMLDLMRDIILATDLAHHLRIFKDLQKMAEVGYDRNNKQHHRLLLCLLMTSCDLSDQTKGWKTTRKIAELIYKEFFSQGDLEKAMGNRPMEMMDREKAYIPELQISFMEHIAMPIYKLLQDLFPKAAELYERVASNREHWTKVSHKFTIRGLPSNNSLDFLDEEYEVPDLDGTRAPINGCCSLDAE
Sequence of D(3) dopamine receptor (Homo sapiens) (P35462 whole entry): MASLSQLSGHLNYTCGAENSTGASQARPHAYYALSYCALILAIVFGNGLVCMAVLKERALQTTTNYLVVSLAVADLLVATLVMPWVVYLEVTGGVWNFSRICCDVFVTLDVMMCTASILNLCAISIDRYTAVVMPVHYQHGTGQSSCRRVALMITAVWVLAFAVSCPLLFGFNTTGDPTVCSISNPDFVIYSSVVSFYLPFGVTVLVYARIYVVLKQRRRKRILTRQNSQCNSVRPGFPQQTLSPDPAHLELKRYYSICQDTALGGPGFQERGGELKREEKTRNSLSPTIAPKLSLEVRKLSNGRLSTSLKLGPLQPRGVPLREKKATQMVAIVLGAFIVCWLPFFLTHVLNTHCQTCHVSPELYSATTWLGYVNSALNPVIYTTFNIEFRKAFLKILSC
Sequence of hERG (Q12809 whole entry): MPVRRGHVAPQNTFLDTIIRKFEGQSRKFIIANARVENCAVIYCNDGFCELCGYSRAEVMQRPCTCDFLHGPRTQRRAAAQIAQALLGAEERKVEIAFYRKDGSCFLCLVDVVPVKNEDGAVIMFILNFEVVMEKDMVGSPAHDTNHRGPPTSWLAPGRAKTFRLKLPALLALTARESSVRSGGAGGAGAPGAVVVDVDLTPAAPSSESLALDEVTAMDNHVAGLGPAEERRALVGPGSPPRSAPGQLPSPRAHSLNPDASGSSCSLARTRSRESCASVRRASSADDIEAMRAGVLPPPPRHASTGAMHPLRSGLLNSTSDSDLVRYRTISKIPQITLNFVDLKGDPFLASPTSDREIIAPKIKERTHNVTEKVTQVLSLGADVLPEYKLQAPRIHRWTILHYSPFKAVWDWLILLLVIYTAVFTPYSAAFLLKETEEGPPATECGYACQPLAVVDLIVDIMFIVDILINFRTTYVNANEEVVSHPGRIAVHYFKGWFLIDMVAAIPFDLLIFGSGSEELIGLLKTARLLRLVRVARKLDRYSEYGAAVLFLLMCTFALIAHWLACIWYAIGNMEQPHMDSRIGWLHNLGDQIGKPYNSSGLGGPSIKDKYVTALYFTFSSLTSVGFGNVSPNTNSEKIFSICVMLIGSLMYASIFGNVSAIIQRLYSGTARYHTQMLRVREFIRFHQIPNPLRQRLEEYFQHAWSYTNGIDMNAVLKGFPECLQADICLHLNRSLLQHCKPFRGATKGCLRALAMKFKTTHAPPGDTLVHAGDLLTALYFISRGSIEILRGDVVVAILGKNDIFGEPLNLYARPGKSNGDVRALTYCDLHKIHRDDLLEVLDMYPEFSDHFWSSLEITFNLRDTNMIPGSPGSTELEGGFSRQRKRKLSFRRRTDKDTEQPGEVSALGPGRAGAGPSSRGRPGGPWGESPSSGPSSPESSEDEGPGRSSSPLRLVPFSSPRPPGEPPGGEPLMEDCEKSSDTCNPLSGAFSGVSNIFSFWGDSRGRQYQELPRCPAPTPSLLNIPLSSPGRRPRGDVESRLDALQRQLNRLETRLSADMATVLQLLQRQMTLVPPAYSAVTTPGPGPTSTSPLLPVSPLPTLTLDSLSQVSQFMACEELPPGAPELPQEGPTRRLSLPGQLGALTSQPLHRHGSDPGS

Cc1cccc(C(=O)NCN2CCC(c3cccc[n+]3[O-])CC2)c1
bioavailability [1]: 84%
Efficacy [2]: 76%
AUC [3]: 1140 ng·h/mL
Cmax [4]: 660 ng/mL
Activity [5]: 75%
Activity [6]: Agonist
Activity [7]: inactive
Efficacy [8]: 78%
bioavailability [9]: 85%
Activity [10]: inactive
clearance [11]: 12.3 mL/min/kg
Activity [12]: 4.3%
EC50 [13]: 0.093 µM
bioavailability [14]: 68%
Cmax [15]: 465 ng/mL
Activity [16]: inactive
EC50 [17]: 0.089 µM
Activity [18]: inactive
EC50 [19]: 0.16 µM
inhibition at 1 ug/mL [20]: 14.4%
Activity [21]: inactive
Activity [22]: inactive
AUC [23]: 2280 ng·h/mL
Ki [24]: > 10 µM
half-life [25]: 1.8 h
clearance [26]: 3.33 mL/min/kg
half-life [27]: 1.2 h
half-life [28]: 2 h
Activity [29]: inactive
